Assay [1] deals with T1, Inosine-5'-monophosphate dehydrogenase (Escherichia coli K-12, UniProt P0ADG7).
T1 sequence (P0ADG7 whole entry): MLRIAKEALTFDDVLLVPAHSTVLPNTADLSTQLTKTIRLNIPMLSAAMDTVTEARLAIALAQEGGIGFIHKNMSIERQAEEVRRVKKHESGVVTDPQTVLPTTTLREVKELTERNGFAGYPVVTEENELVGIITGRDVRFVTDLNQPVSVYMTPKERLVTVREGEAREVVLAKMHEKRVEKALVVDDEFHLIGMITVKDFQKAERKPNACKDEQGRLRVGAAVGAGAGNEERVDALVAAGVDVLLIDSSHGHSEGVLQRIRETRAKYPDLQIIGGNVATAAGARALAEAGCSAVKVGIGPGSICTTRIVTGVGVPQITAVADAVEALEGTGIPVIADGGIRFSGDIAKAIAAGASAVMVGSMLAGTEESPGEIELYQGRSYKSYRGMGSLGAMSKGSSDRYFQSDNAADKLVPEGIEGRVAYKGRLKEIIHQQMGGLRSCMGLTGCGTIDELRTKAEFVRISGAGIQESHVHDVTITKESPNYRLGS
In words: Ability to inhibit Inosine-5'-monophosphate dehydrogenase isolated from Escherichia coli. The note with it: read-out: I50. The procedure, abridged:
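Crude E. coli IMP dehydrogenase (0–40% ammonium sulfate precipitate) in 0.05 M Tris pH 8.5 with 33.4 mM KCl, 1.5 mM glutathione, 0.8 mM NAD+ and 0.002 unit enzyme, run at 25 °C. NADH rise at 340 nm gave initial rates. I50 was read graphically at 50 µM IMP, with inhibitor levels bracketing 50%; duplicates agreed within 20%. Ki came from a competitive-equation fit over 10–75 µM IMP.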

Assay [2] concerns the target IMP dehydrogenase (Escherichia coli). In words: Ability to inhibit Inosine-5'-monophosphate dehydrogenase isolated from Escherichia coli.

For the molecule `CCCCCCCc1nc(O)c2ncn(C3O[C@@H](COP(=O)(O)O)[C@H](O)[C@@H]3O)c2n1` (some centres undefined), the IC50 in assay [1] worked out at 270 µM.

As for `CCCc1nc(O)c2ncn(C3O[C@@H](COP(=O)(O)O)[C@H](O)[C@@H]3O)c2n1` (some centres undefined), the Ki (in general, the dissociation constant of the complex between target and ligand, obtained from inhibition or displacement) in assay [2] is 190 µM.

As to `O=[N+]([O-])c1ccc(CSc2nc(O)c3ncn(C4O[C@@H](COP(=O)(O)O)[C@H](O)[C@@H]4O)c3n2)cc1` (some centres undefined), the IC50 in assay [1] worked out at 56 µM.

As to `CCCCCCCCc1nc(O)c2ncn(C3O[C@@H](COP(=O)(O)O)[C@H](O)[C@@H]3O)c2n1` (some centres undefined), the IC50 in assay [1] turned out to be 680 µM.

With `O=P(O)(O)OC[C@@H]1OC(n2cnc3c(O)nc(-c4cccnc4)nc32)[C@@H](O)[C@H]1O` (some centres undefined), the IC50 in assay [1] is more than 1000 µM.

Regarding `O=P(O)(O)OC[C@@H]1OC(n2cnc3c(O)nc(Cc4cccnc4)nc32)[C@@H](O)[C@H]1O` (some centres undefined), the IC50 in assay [1] is 430 µM.

For the molecule `O=P(O)(O)OC[C@@H]1OC(n2cnc3c(O)nc(Cc4ccccc4)nc32)[C@@H](O)[C@H]1O` (some centres undefined), the IC50 in assay [1] was 770 µM.

On to `COc1ccc(-c2nc(O)c3ncn(C4O[C@@H](COP(=O)(O)O)[C@H](O)[C@@H]4O)c3n2)cc1` (some centres undefined), for which, in assay [1], the IC50 is 810 µM.

As to `O=P(O)(O)OC[C@@H]1OC(n2cnc3c(O)nc(/C=C/c4ccccc4)nc32)[C@@H](O)[C@H]1O` (some centres undefined), in assay [1], the IC50 turned out to be 69 µM.

For `CCCCCCc1nc(O)c2ncn(C3O[C@@H](COP(=O)(O)O)[C@H](O)[C@@H]3O)c2n1` (some centres undefined), the IC50 in assay [1] stood at 580 µM.

In the case of `Cc1nc(O)c2ncn(C3O[C@@H](COP(=O)(O)O)[C@H](O)[C@@H]3O)c2n1` (some centres undefined), the Ki in assay [2] worked out at 600 µM.

In assay [2], `O=P(O)(O)OC[C@@H]1OC(n2cnc3c(O)nc(Cl)nc32)[C@@H](O)[C@H]1O` (some centres undefined) returned a Ki of 120 µM.

Consider `CCCCCCCCCCc1nc(O)c2ncn(C3O[C@@H](COP(=O)(O)O)[C@H](O)[C@@H]3O)c2n1` (some centres undefined), for which the IC50 in assay [1] came out at 150 µM.

As to `O=P(O)(O)OC[C@@H]1OC(n2cnc3c(O)nc(SCc4ccccc4Cl)nc32)[C@@H](O)[C@H]1O` (some centres undefined), in assay [1], the IC50 was 72 µM.

Take `O=[N+]([O-])c1cc(CSc2nc(O)c3ncn(C4O[C@@H](COP(=O)(O)O)[C@H](O)[C@@H]4O)c3n2)cc([N+](=O)[O-])c1` (some centres undefined): in assay [1], the IC50 was determined as 85 µM.

Consider `O=[N+]([O-])c1cccc(CSc2nc(O)c3ncn(C4O[C@@H](COP(=O)(O)O)[C@H](O)[C@@H]4O)c3n2)c1` (some centres undefined), for which, in assay [1], the IC50 turned out to be 33 µM.

For `CCCCCCCCCc1nc(O)c2ncn(C3O[C@@H](COP(=O)(O)O)[C@H](O)[C@@H]3O)c2n1` (some centres undefined), the IC50 in assay [1] was 160 µM.

In assay [2], `COc1nc(O)c2ncn(C3O[C@@H](COP(=O)(O)O)[C@H](O)[C@@H]3O)c2n1` (some centres undefined) gave a Ki of 46 µM. That is a double-digit micromolar value.

Take `O=P(O)(O)OC[C@@H]1OC(n2cnc3c(O)nc(-c4ccccc4)nc32)[C@@H](O)[C@H]1O` (some centres undefined): the IC50 in assay [1] was more than 1000 µM.
